Laboratory results: ChEMBL document CHEMBL3351313, “Discovery of (S)-2-cyclopentyl-N-((1-isopropylpyrrolidin2-yl)-9-methyl-1-oxo-2,9-dihydro-1H-pyrrido[3,4-b]indole-4-carboxamide (VU0453379): a novel, CNS penetrant glucagon-like peptide 1 receptor (GLP-1R) positive allosteric modulator (PAM)” (J Med Chem, 2014)
Calls of active or inactive are those of the source. The rule behind the calls is not given here.

What was measured:
[1] = target: T1, Glucagon-like peptide 1 receptor (Homo sapiens, UniProt P43220); assay: Positive allosteric modulation of human recombinant GLP1 receptor expressed in 9-3-H cells by calcium mobilization assay; format: functional, cell-based
T1 sequence (P43220 whole entry): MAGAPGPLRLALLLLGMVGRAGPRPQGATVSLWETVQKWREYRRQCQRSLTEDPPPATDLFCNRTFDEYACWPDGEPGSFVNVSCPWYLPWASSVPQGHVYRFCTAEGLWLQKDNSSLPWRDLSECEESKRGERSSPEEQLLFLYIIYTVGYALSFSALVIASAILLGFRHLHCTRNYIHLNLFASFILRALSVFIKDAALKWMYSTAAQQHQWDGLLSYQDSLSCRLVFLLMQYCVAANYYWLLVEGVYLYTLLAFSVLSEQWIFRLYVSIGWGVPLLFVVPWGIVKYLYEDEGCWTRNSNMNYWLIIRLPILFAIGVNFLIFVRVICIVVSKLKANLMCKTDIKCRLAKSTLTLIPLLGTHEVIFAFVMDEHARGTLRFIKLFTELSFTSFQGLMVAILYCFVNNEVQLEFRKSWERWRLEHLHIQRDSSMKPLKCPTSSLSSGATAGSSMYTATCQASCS

[2] = target: T1, Glucagon-like peptide 1 receptor; assay: Positive allosteric modulation of human recombinant GLP1 receptor expressed in 9-3-H cells by calcium mobilization assay relative to control; format: functional, cell-based
Cytochrome P450 1A2 = target: T2, Cytochrome P450 1A2 (Homo sapiens, UniProt P05177); assay: Inhibition of CYP1A2 (unknown origin); format: ADME
T2 sequence (P05177 whole entry): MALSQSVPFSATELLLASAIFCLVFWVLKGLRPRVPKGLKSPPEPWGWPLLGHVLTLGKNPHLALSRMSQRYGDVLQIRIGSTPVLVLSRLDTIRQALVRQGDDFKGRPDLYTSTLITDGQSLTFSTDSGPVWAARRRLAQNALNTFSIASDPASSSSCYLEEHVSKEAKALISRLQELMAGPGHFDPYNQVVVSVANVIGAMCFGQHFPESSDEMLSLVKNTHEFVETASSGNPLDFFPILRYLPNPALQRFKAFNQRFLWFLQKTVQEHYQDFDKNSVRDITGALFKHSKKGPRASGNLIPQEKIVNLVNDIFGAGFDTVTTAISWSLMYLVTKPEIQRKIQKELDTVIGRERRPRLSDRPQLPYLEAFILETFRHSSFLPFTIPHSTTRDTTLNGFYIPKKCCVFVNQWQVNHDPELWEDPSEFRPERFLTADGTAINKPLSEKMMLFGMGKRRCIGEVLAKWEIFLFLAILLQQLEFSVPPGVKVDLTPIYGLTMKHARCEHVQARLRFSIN
How it was run: (§1)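 An in vitro cassette P450 inhibition assay was run in microsomes, with 1A2, 2C9, 2D6 and 3A4 tested together. IC50 values are reported in μM.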

Cytochrome P450 2C9 = Cytochrome P450 2C9 (Homo sapiens, UniProt P11712); assay: Inhibition of CYP2C9 (unknown origin); format: ADME; how it was run: as §1
Chain of Cytochrome P450 2C9 (P11712 whole entry): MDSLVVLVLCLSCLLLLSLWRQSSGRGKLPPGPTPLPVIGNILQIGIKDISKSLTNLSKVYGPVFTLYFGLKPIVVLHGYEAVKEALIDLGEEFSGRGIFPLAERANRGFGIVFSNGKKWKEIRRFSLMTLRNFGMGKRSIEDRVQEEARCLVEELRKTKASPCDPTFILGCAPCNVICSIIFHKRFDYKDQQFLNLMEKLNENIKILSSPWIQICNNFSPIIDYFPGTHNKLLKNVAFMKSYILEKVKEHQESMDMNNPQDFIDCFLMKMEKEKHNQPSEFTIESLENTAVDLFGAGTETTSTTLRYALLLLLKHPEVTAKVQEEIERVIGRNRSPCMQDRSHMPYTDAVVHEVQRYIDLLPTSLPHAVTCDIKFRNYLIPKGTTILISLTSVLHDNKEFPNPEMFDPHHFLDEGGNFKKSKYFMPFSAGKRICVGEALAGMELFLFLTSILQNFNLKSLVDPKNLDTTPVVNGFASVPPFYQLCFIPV

Cytochrome P450 2D6 = Cytochrome P450 2D6 (Homo sapiens, UniProt P10635); assay: Inhibition of CYP2D6 (unknown origin); format: ADME; how it was run: as §1
Chain of Cytochrome P450 2D6 (P10635 whole entry): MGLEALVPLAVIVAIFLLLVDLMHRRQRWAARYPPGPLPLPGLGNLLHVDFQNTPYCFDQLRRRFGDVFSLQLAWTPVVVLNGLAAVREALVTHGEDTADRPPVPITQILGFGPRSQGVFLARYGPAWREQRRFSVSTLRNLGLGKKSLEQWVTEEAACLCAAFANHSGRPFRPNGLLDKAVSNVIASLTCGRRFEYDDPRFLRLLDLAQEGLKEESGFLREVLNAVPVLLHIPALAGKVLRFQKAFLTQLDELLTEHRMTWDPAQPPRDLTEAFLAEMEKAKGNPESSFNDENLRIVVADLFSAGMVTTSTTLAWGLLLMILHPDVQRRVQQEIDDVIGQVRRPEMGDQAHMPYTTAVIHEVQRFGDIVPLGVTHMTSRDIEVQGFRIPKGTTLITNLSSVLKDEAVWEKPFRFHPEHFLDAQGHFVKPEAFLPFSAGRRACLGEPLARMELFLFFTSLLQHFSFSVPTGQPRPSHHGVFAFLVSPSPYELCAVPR

Cytochrome P450 3A4 = Cytochrome P450 3A4 (Homo sapiens, UniProt P08684); assay: Inhibition of CYP3A4 (unknown origin)
Chain of Cytochrome P450 3A4 (P08684 whole entry): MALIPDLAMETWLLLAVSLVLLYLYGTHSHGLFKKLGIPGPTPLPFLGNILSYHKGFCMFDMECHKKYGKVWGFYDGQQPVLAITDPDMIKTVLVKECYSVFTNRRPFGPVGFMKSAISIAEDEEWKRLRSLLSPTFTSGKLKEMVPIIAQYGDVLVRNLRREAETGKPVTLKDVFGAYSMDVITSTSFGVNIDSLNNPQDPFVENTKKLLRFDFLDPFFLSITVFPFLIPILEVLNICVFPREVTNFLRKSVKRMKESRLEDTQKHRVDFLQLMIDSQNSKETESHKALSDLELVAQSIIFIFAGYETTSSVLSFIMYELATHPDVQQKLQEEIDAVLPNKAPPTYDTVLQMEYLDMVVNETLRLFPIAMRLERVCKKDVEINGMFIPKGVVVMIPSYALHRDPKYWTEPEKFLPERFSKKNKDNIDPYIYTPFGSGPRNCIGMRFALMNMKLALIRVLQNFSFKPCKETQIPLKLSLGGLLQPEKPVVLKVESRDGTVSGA

Plasma [3] = assay: Fraction unbound in human plasma; format: ADME, cell-free
Plasma [4] = assay: Fraction unbound in rat plasma; format: ADME, cell-free
[5] = target: T1, Glucagon-like peptide 1 receptor; assay: Positive allosteric modulation of human recombinant GLP1 receptor expressed in 9-3-H cells by calcium mobilization assay in presence of EC20 of GLP1; format: functional, cell-based
[6] = target: T1, Glucagon-like peptide 1 receptor; assay: Positive allosteric modulation of human recombinant GLP1 receptor expressed in 9-3-H cells by calcium mobilization assay in presence of EC20 of GLP1 relative to control; format: functional, cell-based
[7] = target: T1, Glucagon-like peptide 1 receptor; assay: Positive allosteric modulation of human recombinant GLP1 receptor expressed in 9-3-H cells by calcium mobilization assay in presence of EC20 of exenatide; format: functional, cell-based
[8] = target: T1, Glucagon-like peptide 1 receptor; assay: Positive allosteric modulation of human recombinant GLP1 receptor expressed in 9-3-H cells by calcium mobilization assay in presence of EC20 of exenatide relative to control; format: functional, cell-based
[9] = target: T1, Glucagon-like peptide 1 receptor; assay: Positive allosteric modulation of human recombinant GLP1 receptor expressed in 9-3-H cells by calcium mobilization assay in presence of EC20 of liragulitide; format: functional, cell-based
[10] = target: T1, Glucagon-like peptide 1 receptor; assay: Positive allosteric modulation of human recombinant GLP1 receptor expressed in 9-3-H cells by calcium mobilization assay in presence of EC20 of liragulitide relative to control; format: functional, cell-based
[11] = target: T1, Glucagon-like peptide 1 receptor; assay: Positive allosteric modulation of human recombinant GLP1 receptor expressed in 9-3-H cells assessed as fold change at 30 uM by calcium mobilization assay […] relative to control; format: functional, cell-based
[12] = Intrinsic clearance in human liver microsomes; format: ADME; conditions: read-out: CLH
How it was run: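 Human liver microsome clearance was scaled to predicted hepatic clearance by the well-stirred model. The model used 20 g liver per kg body weight and 21 mL/kg hepatic blood flow.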

[13] = Intrinsic clearance in rat liver microsomes; format: ADME; conditions: read-out: CLH
Brain = assay: Fraction unbound in rat brain homogenate; format: ADME, tissue-based
Nucleic Acid = assay: Ratio of drug level in brain to plasma at 10 mg/kg, ip; format: ADME, organism-based; set-up: dose 10 mg/kg, route intraperitoneal; conditions: rat
How it was run: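 Rats were dosed IP at 10 mg/kg. Plasma and brain levels were measured at 0.5 h, and the brain:plasma ratio was given as Kp and as Kp,uu, using unbound fractions.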

[14] = Half life in rat at 1 mg/kg, iv and […], po; format: ADME, organism-based; set-up: dose 1 mg/kg, route oral; conditions: in vivo
How it was run: (§2)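 Male Sprague–Dawley rats were dosed IV at 1 mg/kg and PO at […]. Plasma pharmacokinetic parameters were derived from these doses.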

Rattus norvegicus = assay: Volume of distribution at steady state in rat at 1 mg/kg, iv and […], po; format: ADME, organism-based; set-up: dose 1 mg/kg, route oral; conditions: in vivo; how it was run: as §2
[15] = target: Melanocortin receptor 4 (Homo sapiens) (UniProt P32245); assay: Activity at melanocortin 4 receptor (unknown origin)
Chain of Melanocortin receptor 4 (Homo sapiens) (P32245 whole entry): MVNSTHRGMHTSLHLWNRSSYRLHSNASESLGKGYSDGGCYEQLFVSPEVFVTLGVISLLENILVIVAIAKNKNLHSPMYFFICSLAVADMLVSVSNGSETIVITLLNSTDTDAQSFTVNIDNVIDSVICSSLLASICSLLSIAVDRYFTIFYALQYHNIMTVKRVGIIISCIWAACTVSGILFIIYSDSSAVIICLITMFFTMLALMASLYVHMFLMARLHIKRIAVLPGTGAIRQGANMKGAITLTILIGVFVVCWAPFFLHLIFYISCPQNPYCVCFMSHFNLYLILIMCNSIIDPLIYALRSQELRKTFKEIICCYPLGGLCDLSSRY

[16] = target: Glucagon receptor (Homo sapiens) (UniProt P47871); assay: Activity at glucagon receptor (unknown origin)
Chain of Glucagon receptor (Homo sapiens) (P47871 whole entry, looked up): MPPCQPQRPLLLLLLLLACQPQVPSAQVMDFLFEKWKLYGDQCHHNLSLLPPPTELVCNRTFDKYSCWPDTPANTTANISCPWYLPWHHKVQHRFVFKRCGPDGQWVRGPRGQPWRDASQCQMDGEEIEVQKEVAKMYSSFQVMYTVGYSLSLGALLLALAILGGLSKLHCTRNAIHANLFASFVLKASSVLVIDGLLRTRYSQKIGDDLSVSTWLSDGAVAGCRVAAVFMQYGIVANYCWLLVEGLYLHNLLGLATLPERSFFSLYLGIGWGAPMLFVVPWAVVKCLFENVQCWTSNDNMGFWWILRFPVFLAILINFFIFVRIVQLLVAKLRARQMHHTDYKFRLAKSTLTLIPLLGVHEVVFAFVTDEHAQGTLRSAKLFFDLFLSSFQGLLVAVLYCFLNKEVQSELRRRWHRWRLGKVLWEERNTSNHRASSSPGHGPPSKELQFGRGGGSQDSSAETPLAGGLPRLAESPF

Q: Which EC50 ([1]; read-out: EC50) does the source give for `CCN1CCC[C@H]1CNC(=O)c1cn(C2CCCC2)c(=O)c2c1c1ccccc1n2C` here?
A: 2.4 µM

Q: And the EC50 ([1]; read-out: pEC50 (converted))?
A: 2.04 µM

Q: What about the Emax [2] of the same compound?
A: 53.4%

Q: And the IC50 (Cytochrome P450 1A2)?
A: > 20 µM

Q: What about the IC50 (Cytochrome P450 2C9) of the same compound?
A: > 20 µM

Q: What about the IC50 (Cytochrome P450 2D6) of the same compound?
A: > 20 µM

Q: What about the IC50 (Cytochrome P450 3A4) of the same compound?
A: 3.2 µM

Q: What about the Fu (Plasma [3]) of the same compound?
A: > 10%

Q: And the Fu (Plasma [4])?
A: > 10%

Q: What does the source list for `Cn1c2ccccc2c2c(C(=O)NC[C@@H]3CCCN3CCc3ccccc3)cn(C3CCCC3)c(=O)c21`?
A: EC50 ([1]; read-out: EC50): 14.1 µM; EC50 ([1]; read-out: pEC50 (converted)): 18.2 µM; Emax [2]: 68.5%

Q: With `CCCCCCN1CCC[C@H]1CNC(=O)c1cn(C2CCCC2)c(=O)c2c1c1ccccc1n2C` as the compound, how does the EC50 ([1]; read-out: EC50) read?
A: 10.3 µM

Q: What about the Emax [2] of the same compound?
A: 55.7%

Q: Which EC50 ([1]; read-out: EC50) does the source give for `CCCN1CCC[C@H]1CNC(=O)c1cn(C2CCCC2)c(=O)c2c1c1ccccc1n2C` here?
A: 6.5 µM

Q: What about the Emax [2] of the same compound?
A: 48.4%

Q: Which EC50 ([1]; read-out: EC50) does the source give for `COc1ccccc1CN1CCC[C@H]1CNC(=O)c1cn(C2CCCC2)c(=O)c2c1c1ccccc1n2C` here?
A: 12.1 µM

Q: What about the Emax [2] of the same compound?
A: 68.3%

Q: Which EC50 ([1]; read-out: EC50) does the source give for `CC(C)N1CCC[C@H]1CNC(=O)c1cn(C2CCCC2)c(=O)c2c1c1ccccc1n2C` here?
A: 1.3 µM

Q: And the Emax [2]?
A: 59.2%

Q: What about the IC50 (Cytochrome P450 1A2) of the same compound?
A: > 30 µM

Q: What about the IC50 (Cytochrome P450 2C9) of the same compound?
A: > 30 µM

Q: And the Fu (Plasma [3])?
A: 0.146

Q: And the Fu (Plasma [4])?
A: 0.158

Q: What about the EC50 [5] of the same compound?
A: 1800 nM

Q: What about the Emax [6] of the same compound?
A: 59.2%

Q: And the EC50 [7]?
A: 8.4 µM

Q: What about the Emax [8] of the same compound?
A: 71.5%

Q: And the EC50 [9]?
A: 30 µM

Q: What about the Emax [10] of the same compound?
A: 59.2%

Q: What about the Emax [11] of the same compound?
A: 20%

Q: What about the CLint scaled [12] of the same compound?
A: 69.9 mL/min/kg

Q: And the CLint scaled [13]?
A: 19.9 mL/min/kg

Q: What about the Fu (Brain) of the same compound?
A: 0.015

Q: What about the “K(p,uu,brain)” value (Nucleic Acid) of the same compound?
A: 0.27

Q: And the Kp (Nucleic Acid)?
A: 2.7

Q: What about the half-life [14] of the same compound?
A: 58 min

Q: What about the Vdss (Rattus norvegicus) of the same compound?
A: 4 L/kg

Q: With `CCN1CCCC1CNC(=O)c1cn(C2CCCC2)c(=O)c2c1c1ccccc1n2C` (racemic) as the compound, how does the EC50 ([1]; read-out: EC50) read?
A: 4.1 µM

Q: What about the Emax [2] of the same compound?
A: 58.9%

Q: And the Activity [15]?
A: inactive

Q: And the Activity [16]?
A: inactive
